“Also recorded” adds a separate entry of the source.
Key:
[1] = test system: Jurkat sh-Bak cells (Bax/Bak-deficient Jurkat cells); assay: Activity against apoptosis-resistant cells; type: cell-based, human; conditions: cisplatin-resistant
plasmid (pBR322) DNA = assay: Electrophoresis mobility shift assay; type: binding; conditions: 37 °C, 20 h, increasing molar ratios
Method in brief: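 pBR322 plasmid DNA (20 µg/mL) in 5 mM Tris/HCl, 50 mM NaClO₄, pH 7.39 was incubated with test compound at compound/DNA molar ratios of 0.25–4.0, 37 °C, 20 h, in the dark. Free DNA and cisplatin-DNA served as controls. Samples ran on 1% agarose in TAE for 1.5 h at 80 V, with GelRed staining for 30 min.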

Solubility = type: physicochemical
[2] = test system: MOLT-4 human leukemia cell line; conditions: read-out: IC50 MOLT-4; cited from earlier work
[3] = target: human serum albumin (HSA) (Homo sapiens, UniProt P02768); assay: HSA fluorescence quenching; type: binding; conditions: excitation 295 nm, HSA 10 µM, phosphate buffer pH 7.39; compared to cisplatin
Sequence of human serum albumin (HSA) (P02768 25-609): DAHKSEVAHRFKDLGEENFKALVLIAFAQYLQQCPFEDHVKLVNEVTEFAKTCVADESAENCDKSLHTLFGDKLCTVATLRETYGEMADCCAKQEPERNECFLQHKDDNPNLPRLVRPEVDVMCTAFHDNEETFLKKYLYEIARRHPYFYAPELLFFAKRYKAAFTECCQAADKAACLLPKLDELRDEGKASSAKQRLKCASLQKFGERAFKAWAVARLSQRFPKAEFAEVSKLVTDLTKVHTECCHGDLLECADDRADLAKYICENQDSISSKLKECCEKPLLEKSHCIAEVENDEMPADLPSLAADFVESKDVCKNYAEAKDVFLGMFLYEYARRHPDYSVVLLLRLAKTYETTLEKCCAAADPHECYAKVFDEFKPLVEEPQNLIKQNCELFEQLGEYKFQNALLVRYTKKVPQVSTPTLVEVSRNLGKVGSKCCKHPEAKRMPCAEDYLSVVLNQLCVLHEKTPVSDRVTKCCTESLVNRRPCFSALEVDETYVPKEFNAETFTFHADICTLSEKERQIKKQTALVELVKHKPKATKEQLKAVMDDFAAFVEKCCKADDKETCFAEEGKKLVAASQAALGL
Method in brief: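 HSA (10 µM) in phosphate buffer pH 7.39 received ten successive additions from an 8 mM DMSO stock of test compound, with a read 240 s after each. Tryptophan excitation was at 295 nm and emission was recorded at 300–450 nm at room temperature. Data were fitted to the Stern-Volmer equation F₀/F = 1 + K_SV[Q].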

[4] = test system: human Jurkat-T acute lymphoblastic leukemia cells; assay: Cytotoxicity by modified MTT-reduction method, 24 h; type: cell-based
[5] = test system: DU-145 human prostate cancer cells; assay: Cell death pathway; type: cell-based; conditions: 24 h
Method in brief: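 DU-145 cells in RPMI 1640 with 5% FCS, L-glutamine and penicillin/streptomycin were seeded at 1×10⁵ cells/mL and allowed to attach. Test compound (1% DMSO, diluted in water) was given for 24 h. Nuclei were stained with Hoechst (10 µg/ml) and imaged under UV. For flow cytometry, cells went into Hepes pH 7.4 annexin buffer with Annexin V conjugate (0.5 µg/ml) and 7-AAD, 37 °C, 15 min.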

Calf Thymus DNA = assay: Interaction with CT DNA by circular dichroism; type: binding; conditions: drug/DNA ratios 0.1-1.0, 37 °C, 20 h
Method in brief: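 CT DNA (195 µM) in 5 mM Tris/HCl, 50 mM NaClO₄, pH 7.39 received test compound from fresh 5 mM stocks in DMSO-H₂O (1:99). Mixtures were kept 20 h at 37 °C in the dark. CD spectra were recorded at 25 °C over 220–320 nm, blank-corrected, smoothed with a Savitzky-Golay filter, and expressed in molar ellipticity.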

[6] = test system: DU-145 human prostate cancer cells; assay: Cytotoxicity by modified MTT-reduction method, 24 h; type: cell-based; conditions: DU-145 cells
Method in brief: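 DU-145 cells were grown in RPMI 1640 with 5% FCS, L-glutamine and penicillin/streptomycin, seeded at 1 ×10⁵ cells/mL and allowed to attach. […] After 24 h, proliferation was read by a modified MTT-reduction method and IC₅₀ derived.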

Jurkat cells = assay: Cell death pathway; type: cell-based, human; conditions: 24 h, concentrations for IC50 values
Method in brief: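 Jurkat cells (5 ×10⁵ cells/ml) exposed to test compound for 24 h. Nuclei stained with Hoechst (10 µg/ml) and photographed under UV light. For flow cytometry, cells were held in annexin binding buffer (140 mM NaCl, 2.5 mM CaCl₂, 10 mM Hepes/NaOH, pH 7.4) with fluorescent AnnexinV (0.5 µg/ml) and 7-AAD (50ng/µl) at 37 °C for 15 min, then diluted with buffer and counted.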

[7] = Stability in solution by 31P{1H} and 1H NMR; type: physicochemical; conditions: RT

SMILES | toxicity to Jurkat sh-Bak cells [1] | effect on electrophoretic mobility of pBR322 forms (plasmid (pBR322) DNA) | solubility at concentrations required for ITC (Solubility; ITC conditions, phosphate buffer) | IC50 [2] | quenching of HSA fluorescence [3] | times more cytotoxic than cisplatin [4] | cell death / growth in DU-145 cells [5] | effect on CD spectrum of CT DNA / interaction with CT DNA (Calf Thymus DNA) | times more cytotoxic than cisplatin [6] | cell death in Jurkat cells (Jurkat cells) | solubility in H2O (Solubility; H2O) | stable in DMSO solution (time) ([7]; DMSO) | stable in H2O (time) ([7]; H2O)
N.N.[Cl][Pt][Cl] [Cisplatin, reference compound] | activity is totally dependent on the presence of functional Bax and Bak | decrease in mobility of the CCC form and an increase in mobility of the OC form | – | – | – | – | – | – | – | – | – | – | –
O=C1[N-][Au]([Cl])([Cl])[n+]2ccccc21 [Compound 5, [AuCl2(HN-C(O)-2-NC5H4)]] | exhibited some toxicity | – | poor solubility at the required concentrations | 3.1 µM | higher quenching | seven | do not induce cell death in DU-145 at 24 h | decrease in helicity (destabilizing effect); also recorded: interacts more strongly with DNA most likely by intercalation | 4 times | induced cell death in Jurkat cells; also recorded: induce both necrotic and apoptotic cell death | – | – | –
O=C(N=P12CN3CN(CN(C3)C1)C2)c1ccccn1 [Compound 1, TPA=N-C(O)-2-NC5H4 (N,N-IM)] | – | does not cause any shift for either form | – | – | – | – | – | – | – | – | soluble | 14 days | 3 h

From article PMC3483362 (Journal of inorganic biochemistry, 2012)
